This data set can be described thus: Toxicity liver stage against HepG2, at 10uM. The data set is classed as cell-based. Set-up: test concentration 10 uM, cell line HepG2-A16-CD81EGFP. Particulars: human, HepG2-A16-CD81EGFP cells; read-out: INHIBITION
The procedure, abridged: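 Uninfected HepG2-A16-CD81EGFP cells, 3 × 10^3 per well, 1536-well, plated on prespotted compound at 10 μM final, parasite-free screening media added to match infected plates; puromycin 10 μM positive, DMSO 0.5% negative; run in parallel with 48 h PbLuc assay at 37 °C, 5% CO2; viability by CellTiter-Glo luminescence, normalized to controls.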
On to `c1ccc2oc(C3CCN(Cc4ncon4)CC3)nc2c1`, for which the cytotoxicity at 10 µM was determined as 2.56%. The figure for `COCCN1C[C@H]2CN(C(=O)C3CC3)CCN2C1=O` is 7.37%.

As to `O=C(c1cccs1)N1CCN(Cc2cc(=O)c3ccccc3[nH]2)CC1`, the cytotoxicity at 10 µM was -2.93%. The figure for `Cc1nn(-c2ccccc2Cl)c(C)c1CCC(=O)O` is 4.68%; for `O=C(NCCn1cccc1)C(c1ccccc1)N1CCCC1` (stereo unspecified) it is -0.288%; for `CC(C)(C)C(=O)CN1CCc2ccccc2NCCC1=O` it is -104%. The same measure for `CC1=Nc2c(c(=O)[nH]n2C2CCCC2)C(c2ccc(O)cc2)S1` (stereo unspecified): -3.39%; for `CCc1cnc2c(c1Nc1ccccc1OC)c(=O)n(C)c(=O)n2C`: 6.87%. The figure for `O=C(Cn1c(=O)oc2ccccc21)N1Cc2cncnc2C1` is -0.0603%; for `CN1CCN(C(=O)c2ncn3c2CNS(=O)(=O)c2ccccc2-3)CC1` it is 4.5%; for `O=C(N1CCCC1)N1CCC2(CC(=O)N(c3ccc4c(c3)OCO4)C2)C1` (stereo unspecified) it is 9.79%. As to `O=C([C@H]1CCCO1)N1CCN(Cc2cccnc2)c2ncccc2C1`, the cytotoxicity at 10 µM came to 13.2%. The same measure for `Cc1ccc(N2CCCc3sc(C(=O)NCC4CCCO4)nc32)nn1` (stereo unspecified): -1.19%; for `CN(C)C(=O)[C@@H]1CCO[C@@H]2CCN(c3ncccn3)C[C@H]21`: 6.65%. Consider `NC(=O)N1CC[C@@H]2O[C@@H](COCC(=O)N3CCCC3)CC[C@@H]21`, for which the cytotoxicity at 10 µM was -0.356%.

Consider `Cc1ccc(CS(=O)(=O)N2CC[C@H]3[C@H]2CC(=O)N3C)cc1`, for which the cytotoxicity at 10 µM is -7.33%. The same measure for `Cc1csc(CN2CC[C@H]3C[C@H](C)O[C@@H]3C2)n1`: 2.58%; for `Cc1nc(CN2C(=O)CC[C@@H]3[C@H]2CCN3C(=O)C2CCCO2)cs1` (stereo partly specified): -9.33%. The figure for `Cc1ccsc1C(=O)N1CCn2cnc(COCC3CC3)c2C1` is 6.93%; for `NC(=O)Cn1nc(-c2ccccc2F)ccc1=O` it is -7.69%. The figure for `CCn1nc(C)c2nc(C(C)C)nc(N3CCCC3)c21` is -1.61%. In the case of `Cc1ccccc1C(=O)N1CC[C@H](O)[C@@H](N2CCOCC2)CC1`, the cytotoxicity at 10 µM was determined as 5.32%. The figure for `CNC(=O)CCc1cc(C)nc(C2CCN(C3CCCCC3)CC2)c1` is 4.54%. The figure for `COc1ccccc1C1CNCCN1C(=O)c1ccc(F)cc1` (stereo unspecified) is 0.57%; for `Nc1nccc(C2CCN(CCO)C2)n1` (stereo unspecified) it is 0.51%. The figure for `Cc1nc(Nc2ncccn2)cc(C2CCCN2C2CCOCC2)n1` (stereo unspecified) is -4.45%; for `O=C(CCS(=O)(=O)C1CCCC1)N1CCCC(n2ccnc2)C1` (stereo unspecified) it is -0.968%. Consider `CCOC(C)c1nccn1CC(=O)Nc1cc(C)on1` (stereo unspecified), for which the cytotoxicity at 10 µM was -5.58%.

For `CC(C)CCC(=O)NCc1ccc(N2CCCCC2)cc1`, the cytotoxicity at 10 µM came out at 7.89%. The same measure for `Clc1ccc(C2(NCc3noc(C4CC4)n3)CCOCC2)cc1`: -3.1%.

For `O=C(c1cc(Cl)c2c(c1)OCO2)N1CCN(c2ncccn2)CC1`, the cytotoxicity at 10 µM was -0.769%. The same measure for `Cc1nn(C)c(Cl)c1C1CCCN1c1ncnc2[nH]ccc12` (stereo unspecified): 10.9%. The same measure for `COCC(O)CN(C)C(=O)c1cccc(-c2csc(C)n2)c1` (stereo unspecified): -3.04%; for `c1nc(N2CCN(Cc3nnnn3C3CC3)CC2)c2sccc2n1`: 24.5%; for `O=C(NCCNS(=O)(=O)C1CCCCC1)c1ccccc1`: -3.82%.

For the compound `O=C(c1cnccn1)N1CCN2C[C@H](Oc3cccnc3)C[C@H]2C1`, the cytotoxicity at 10 µM turned out to be 4.62%. As for `CC(C)c1nccc([C@H]2C[C@@H]3CCN(Cc4ccco4)C[C@H]3O2)n1`, the cytotoxicity at 10 µM was -5.25%. The same measure for `CC1(c2ccccc2)CCC(=O)N(CCN2CCOCC2)C1` (stereo unspecified): -8.65%; for `CCC(Nc1nc(C(C)C)nc2c1cnn2C)c1ccc(O)cc1` (stereo unspecified): -51.2%.

In the case of `CCNC(=O)[C@@H]1C[C@@H](N)CN1C(=O)CCc1ccc(C)c(C)c1`, the cytotoxicity at 10 µM stood at 2.72%.

For the compound `Cc1nn(CC(=O)N2CCC3(CN(C)C(=O)O3)C2)c(=O)c2ccccc12` (stereo unspecified), the cytotoxicity at 10 µM came out at 9.74%. The same measure for `CCOc1ccc(Cl)cc1C(C(=O)O)N1CCC(CO)CC1` (stereo unspecified): 2.93%; for `Cc1cc(C(F)(F)F)nc(CCNc2nc(C)nc3c2cnn3C)n1`: 4.79%. The figure for `CCn1nc(CC(C)C)cc1C(=O)NCC(F)(F)F` is 21.3%.

Take `Cc1cc(-c2cncnc2)ccc1OCC(N)=O`: the cytotoxicity at 10 µM stood at 8.07%. The figure for `CCc1nc(CC(=O)N2CCCC2c2c(C)nn(C)c2OC)cs1` (stereo unspecified) is -2.17%. Take `Cc1cc(C)n(CC2CN(CC3CCCC3)CCO2)n1` (stereo unspecified): the cytotoxicity at 10 µM was -16.4%. The figure for `CCn1cc(CN2CCCN(C(=O)CCc3cnn(C)c3)CC2)cn1` is 0.153%; for `Cc1nc2cc(O)nn2c(C)c1CCC(=O)NCCCC(C)C` it is -1.52%. The same measure for `Cc1ccc(CS(=O)(=O)CC(=O)NCCCOC(C)C)cc1`: -2.9%; for `COC(=O)C(NC(=O)CC(C)C)c1cc(F)ccc1F` (stereo unspecified): -0.481%. On to `COc1ccccc1CC(=O)NS(=O)(=O)c1ccc(C#N)cc1`, for which the cytotoxicity at 10 µM is -10.4%. The figure for `CC(C)c1nccn1C1CCCN(C(=O)CCCc2ccccn2)C1` (stereo unspecified) is -9.02%; for `CCOc1ccnc(N2CCN(C(=O)c3cccnc3)CC2)n1` it is -5.19%. The same measure for `CC(C)c1noc(C(C)N2CCN(Cc3cccs3)CC2)n1` (stereo unspecified): -6.18%; for `CNC(=O)c1ccc(C(=O)N2CCCC(n3ccnc3C)C2)cn1` (stereo unspecified): -0.248%. The same measure for `CSc1nccn1-c1cccc(C(=O)NCCC(=O)NC(C)C)c1`: 0.153%; for `CCOc1cc(C)nc(N2CCN(C(=O)c3cscn3)CC2)n1`: -7.54%; for `CC(C)Cc1nc(CN2CCOC(Cn3cncn3)C2)no1` (stereo unspecified): 2.07%. Consider `Cc1nc(CN(C)CC(c2cccs2)N2CCOCC2)no1` (stereo unspecified), for which the cytotoxicity at 10 µM is -2.15%.

For the compound `CC(C)c1nc(C2CCCN(C(=O)CCn3ccccc3=O)C2)no1` (stereo unspecified), the cytotoxicity at 10 µM is -18.4%.

For `CN(C)CC1CN(Cc2ccc(-n3cccn3)cc2)CCO1` (stereo unspecified), the cytotoxicity at 10 µM worked out at 4.09%. The same measure for `CNC(=O)CCS(=O)(=O)Cc1cc(Cl)c2c(c1)OCCO2`: -4.89%; for `CCCNC(=O)C1CCN(Cc2csc(CC)n2)CC1`: -10.4%. In the case of `Cc1csc(N2CCCN(C(=O)c3ccoc3C)CC2)n1`, the cytotoxicity at 10 µM is -8.45%. The figure for `Cc1ccc(OCCN2CCCC(c3cc(C(N)=O)[nH]n3)C2)cc1` (stereo unspecified) is -9.14%; for `Cc1cnn(CC2CN(CC(=O)Nc3ccnn3C(C)C)CCO2)c1` (stereo unspecified) it is -8.06%.

Regarding `Cc1cnn(CC2CCCN2CC(=O)NC2CCOCC2)c1` (stereo unspecified), the cytotoxicity at 10 µM is -16%.

On to `COCCOc1ncccc1C(=O)N1CCCC1Cn1cc(C)cn1` (stereo unspecified), for which the cytotoxicity at 10 µM was -2.95%. `Cc1cnn(CC2CCCCN2C(=O)c2cccnc2N(C)C)c1` (stereo unspecified): the cytotoxicity at 10 µM is -7.37%. Turning to `CC(=O)NC1CCCN(C(=O)NCCOc2ccc3c(c2)OCO3)C1` (stereo unspecified), the cytotoxicity at 10 µM is -31%.

Turning to `CC(C)c1cc(C(=O)N2CCCC(n3cncn3)C2)n[nH]1` (stereo unspecified), the cytotoxicity at 10 µM was -11.9%. The figure for `O=C(CCc1c(F)cccc1F)N1CCCCC1Cn1cccn1` (stereo unspecified) is -11.1%; for `CCn1cnnc1CNC(=O)N1CCN(CC(C)C)CC1` it is 9.18%. The same measure for `CCOc1ncccc1C(=O)N(C)C1CCN(c2ccccn2)CC1`: -18.7%. The figure for `Cc1ccoc1C(=O)N1CCCN(Cc2cnn(C)c2)CC1` is -11.1%; for `CCn1cc(CN2CCCN(C(=O)c3c(C)oc(C)c3C)CC2)cn1` it is -8.89%. With `CCC(O)CN1CCN(C(=O)Cc2nc(-c3ccco3)oc2C)CC1` (stereo unspecified), the cytotoxicity at 10 µM was -2.94%. The same measure for `CC(=O)N1CCN(Cn2nc(-c3ccc(F)cc3)oc2=O)CC1`: -3.89%; for `Cc1cc2n(n1)CC(CNCc1cnn(-c3ccccc3)c1)CN2` (stereo unspecified): -9.01%. The same measure for `CCN(C(=O)CS(=O)(=O)Cc1cc(Cl)c2c(c1)OCCCO2)C1CC1`: 0.787%; for `CC(=O)N1CCCN(C(=O)c2ccn(-c3cccc(Cl)c3)n2)CC1`: -1.37%. Regarding `CCc1nc(C)c(C(=O)NCCN2CCC(C)CC2)s1`, the cytotoxicity at 10 µM is -5.6%. The figure for `Cc1ccc(CN(CCCN(C)C)Cc2cnc(N(C)C)nc2)o1` is 2.26%; for `Cc1ccc(CN(CCN(C)C)Cc2ccnn2C2CCCCO2)o1` (stereo unspecified) it is 0.267%; for `Cc1cccc(CN2CCC(c3csc4nccn34)CC2)n1` it is 1.54%. The figure for `COCC1CN(Cc2cc(C)on2)Cc2cn(CC3CCCC3)nc21` (stereo unspecified) is 6.4%; for `O=C(c1ccncc1)N1CCN2C[C@H](Oc3cccc(F)c3)C[C@H]2C1` it is 8.28%. The same measure for `O=C(Cc1ccccn1)N1CCC2(CC1)CN(CC1CC1)C(=O)CO2`: 7.43%. Regarding `O=C(NCCCO)c1cc(-c2cc[nH]n2)n2ccccc12`, the cytotoxicity at 10 µM is 14.3%. The figure for `O=C([C@@H]1C[C@@H]2CCN(Cc3ccccn3)C[C@H]2O1)N1CCCO1` is 2.29%; for `Cc1nc(CN2CCc3ncnc(-c4ccc(F)cc4)c3CC2)cs1` it is 4.89%. The same measure for `CC(C)N1CCC2(CCN(C(=O)c3cccnc3)CC2)C1`: 5.27%. The figure for `O=C(c1ccccc1F)N1C[C@H]2CCC[C@@]2(COCc2ccncc2)C1` is 7.4%; for `Cc1cnc(N2CCc3ncnc(N4CCN(C)CC4)c3CC2)nc1` it is -1.73%; for `O=C(NCc1ccccc1)N1C[C@@H]2C[C@H](C(=O)N3CCCC3)[C@H](C1)O2` it is 8.46%.
